Laboratory results taken from ChEMBL document CHEMBL1121677, “8-Hydroxy-2-(di-n-propylamino)tetralin, a new centrally acting 5-hydroxytryptamine receptor agonist” (1981).
The source made the active and inactive calls. The rule behind the calls is not given here.

Assays:
Rattus norvegicus [1] = experiment: Inhibition of 5-HTP accumulation in hemisphere of rat brain after subcutaneous administration of compound before 60 min to death; type: functional, organism-based
In short: (§1)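 Nonpretreated rats were given each enantiomer sc 60 min before death. NSD 1015 (100 mg/kg ip) was given 30 min before death, and 5-HTP or Dopa accumulation was measured in brain regions. Values are means ± SEM, n = 4 (some groups n = 3). Statistics: ANOVA followed by Student's t test.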

Rattus norvegicus [2] = experiment: Inhibition of 5-HTP accumulation in limbic part of rat brain after subcutaneous administration of compound before 60 min to death; type: functional, organism-based; details: Limbic system; in short: as §1
Rattus norvegicus [3] = experiment: Inhibition of 5-Hydroxy Tryptamine accumulation in hemispheres of rat brain after subcutaneous administration; type: functional; details: sc
Rattus norvegicus [4] = experiment: Inhibition of dopamine accumulation in limbic part of rat brain after subcutaneous administration; I= Inactive; type: functional, organism-based
Rattus norvegicus [5] = experiment: Inhibition of dopamine accumulation in striatum part of rat brain after subcutaneous administration; I= Inactive; type: functional, organism-based
Rattus norvegicus [6] = experiment: Inhibition of 5-Hydroxy Tryptamine accumulation in limbic part of rat brain after subcutaneous administration; type: functional; details: sc
Rattus norvegicus [7] = experiment: Inhibition of 5-Hydroxy Tryptamine accumulation in striatum part of rat brain after subcutaneous administration; type: functional; details: sc
Rattus norvegicus [8] = experiment: Inhibition of 5-Hydroxy tryptamine accumulation in hemispheres of rat brain after subcutaneous administration; type: functional; details: sc
Rattus norvegicus [9] = experiment: Inhibition of 5-Hydroxy tryptamine accumulation in limbic part of rat brain after subcutaneous administration; type: functional; details: sc
Rattus norvegicus [10] = experiment: Inhibition of 5-Hydroxy tryptamine accumulation in striatum part of rat brain after subcutaneous administration; type: functional; details: sc
Rattus norvegicus [11] = experiment: Inhibition of 5-Hydroxy tryptamine accumulation in hemispheres of rat brain after subcutaneous administration; I= Inactive; type: functional, organism-based
Rattus norvegicus [12] = experiment: Inhibition of 5-Hydroxy tryptamine accumulation in limbic part of rat brain after subcutaneous administration; I= Inactive; type: functional, organism-based
Rattus norvegicus [13] = experiment: Inhibition of 5-Hydroxy tryptamine accumulation in striatum part of rat brain after subcutaneous administration; I= Inactive; type: functional, organism-based
Rattus norvegicus [14] = experiment: Inhibition of dopamine accumulation in limbic part of rat brain after subcutaneous administration; type: functional; details: sc
Rattus norvegicus [15] = experiment: Inhibition of dopamine accumulation in striatum part of rat brain after subcutaneous administration; type: functional; details: sc

Row | Compound | Concentration (Rattus norvegicus [1]) | Concentration (Rattus norvegicus [2]) | ED50 (Rattus norvegicus [3]) | ED50 (Rattus norvegicus [4]) | ED50 (Rattus norvegicus [5]) | ED50 (Rattus norvegicus [6]) | ED50 (Rattus norvegicus [7]) | ED50 (Rattus norvegicus [8]) | ED50 (Rattus norvegicus [9]) | ED50 (Rattus norvegicus [10]) | ED50 (Rattus norvegicus [11]) | ED50 (Rattus norvegicus [12]) | ED50 (Rattus norvegicus [13]) | ED50 (Rattus norvegicus [14]) | ED50 (Rattus norvegicus [15])
1 | CCCN(CCC)[C@H]1CCc2cccc(O)c2C1 | 57 ng/g | 84 ng/g | 0.09 µmol/kg | inactive | inactive | 0.061 µmol/kg | 0.075 µmol/kg | – | – | – | – | – | – | – | –
2 | CCCN(CCC)[C@@H]1CCc2cccc(O)c2C1 | 44 ng/g | 63 ng/g | – | inactive | inactive | – | – | 0.052 µmol/kg | 0.036 µmol/kg | 0.048 µmol/kg | – | – | – | – | –
3 | CCCN(CCC)C1CCc2ccc(O)cc2C1 (centres undefined) | – | – | – | – | – | – | – | – | – | – | inactive | inactive | inactive | 0.027 µmol/kg | 0.03 µmol/kg
4 | CCCN(CCC)C1CCc2cccc(O)c2C1 (racemic) [8-OH-DPAT] | – | – | – | inactive | inactive | – | – | 0.068 µmol/kg | 0.048 µmol/kg | 0.045 µmol/kg | – | – | – | – | –
5 | CCCN(CCC)[C@@H]1CCc2ccc(O)cc2C1 | – | – | – | – | – | – | – | – | – | – | inactive | inactive | inactive | 0.18 µmol/kg | 0.17 µmol/kg
6 | CCCN(CCC)C1CCc2c(O)cccc2C1 (centres undefined) [5-OH-DPAT] | – | – | – | – | – | – | – | – | – | – | inactive | inactive | inactive | 0.011 µmol/kg | 0.009 µmol/kg
